Measured values taken from ChEMBL document CHEMBL4145674, “Discovery of 3-Benzyl-1-( trans-4-((5-cyanopyridin-2-yl)amino)cyclohexyl)-1-arylurea Derivatives as Novel and Selective Cyclin-Dependent Kinase 12 (CDK12) Inhibitors” (J Med Chem, 2018).
Converted amounts (≈) assume the structure as drawn. The source made the active and inactive calls. The calls are words filed in the database; no cut-off is given here.

Columns and labels:
CDK12/Cyclin K = CDK12/Cyclin K (Homo sapiens, UniProt Q9NYV4); assay: Inhibition of N-terminal FLAG-tagged human full-length CDK12 (1 to 1490 residues)/N-terminal His-tagged CycK (1 to 580 residues) expressed in Sf9 cells assessed as reduction in ATP-dependent ULight-4E-BP1 (Thr37/Thr46) substrate peptide phosphorylation pre-incubated for 60 mins by LANCE Ultra assay
CDK2/Cyclin A2 = CDK2/Cyclin A2 (Homo sapiens, UniProt P24941); assay: Inhibition of GST-tagged human CDK2/CCNA2 (04 to 103 residues) pre-incubated for 5 mins before addition of histone H1 substrate and [gamma-33P]ATP and measured after 20 mins by radiometric assay; assay type: protein-complex assay
Outline: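 GST-CDK2/CCNA2 at 1.8 mU/well in 25 mM HEPES pH 7.5, 10 mM Mg acetate, 1 mM DTT. Compound and enzyme together 5 min at room temperature before ATP start. Final levels: histone H1 1 μg/well, [γ-33P]ATP 500 nM. Reaction 20 min at room temperature, stopped with 10% TCA. Filter capture, phosphoric acid wash, scintillation counting. IC50 reported.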

[1] = Solubility in aqueous buffer solution at pH 6.8 by UV absorbance spectroscopy; assay type: physicochemical
Outline: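 Compound in DMSO spiked into aqueous buffer pH 6.8 and incubated. Precipitate removed by filtration, dissolved compound quantified by UV absorbance of the filtrate.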

[2] = Partition coefficient between 1-octanol and aqueous buffer, log D of the compound at pH 7.4 buffer by chromatography; assay type: physicochemical; conditions: 1-octanol/aqueous buffer
Outline: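 log D as octanol/buffer partition at pH 7.4, determined chromatographically.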

CDK9/cyclin T1 = CDK9/cyclin T1 (Homo sapiens, UniProt P50750); assay type: protein-complex assay
[3] = Permeability of the compound at 10 umol/L incubated for 3 hrs by LC/MS/MS detection based PAMPA method; assay type: ADME; conditions: read-out: permeability
Outline: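 PAMPA: donor buffer pH 7.4 holding 10 μmol/L compound; acceptor filter coated with GIT-0 lipid, acceptor sink buffer. 3 h at room temperature. Compound in donor and acceptor wells quantified by LC/MS/MS.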

[4] = biological target: Cyclin-dependent kinase 12 (Homo sapiens, UniProt Q9NYV4); assay: Time dependent inhibition of human CDK12 incubated for 0 to 5 hrs using ULight-4E-BP1 (Thr37/Thr46) substrate by LANCE system based assay
CDK8/Cyclin C = CDK8/Cyclin C (Homo sapiens, UniProt P49336); assay: Inhibition of GST-tagged human CDK8/CycC (04 to 109 residues) using kinase tracer 236 probe incubated for 60 mins by TR-FRET assay; assay type: protein-complex assay
CDK7/Cyclin H/MNAT1 = CDK7/Cyclin H/MNAT1 (Homo sapiens, UniProt P50613)
Homo sapiens = organism: Homo sapiens; assay: Selectivity index, ratio of IC50 for inhibition of GST-tagged human CDK2/CCNA2 (04 to 103 residues) to IC50 for inhibition of N-terminal FLAG-tagged human full-length CDK12 (1 to 1490 residues)/N-terminal His-tagged CycK (1 to 580 residues) expressed in Sf9 cells
Outline: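 Ratio of two IC50s. CDK2/CCNA2: radiometric assay, 1.8 mU/well enzyme, histone H1 (1 μg/well), 500 nM [γ-33P]ATP, 5 min compound preincubation, 20 min at room temperature, TCA stop, filter-bound counts. In-house CDK12/CycK (30 nM): LANCE TR-FRET, ULight-4E-BP1 peptide 150 nM, ATP 10 μM, HEPES pH 7.5, 60 min preincubation, EDTA/Eu-antibody stop.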

Sequence of CDK12/Cyclin K (O75909 whole entry, the tested form may be a part): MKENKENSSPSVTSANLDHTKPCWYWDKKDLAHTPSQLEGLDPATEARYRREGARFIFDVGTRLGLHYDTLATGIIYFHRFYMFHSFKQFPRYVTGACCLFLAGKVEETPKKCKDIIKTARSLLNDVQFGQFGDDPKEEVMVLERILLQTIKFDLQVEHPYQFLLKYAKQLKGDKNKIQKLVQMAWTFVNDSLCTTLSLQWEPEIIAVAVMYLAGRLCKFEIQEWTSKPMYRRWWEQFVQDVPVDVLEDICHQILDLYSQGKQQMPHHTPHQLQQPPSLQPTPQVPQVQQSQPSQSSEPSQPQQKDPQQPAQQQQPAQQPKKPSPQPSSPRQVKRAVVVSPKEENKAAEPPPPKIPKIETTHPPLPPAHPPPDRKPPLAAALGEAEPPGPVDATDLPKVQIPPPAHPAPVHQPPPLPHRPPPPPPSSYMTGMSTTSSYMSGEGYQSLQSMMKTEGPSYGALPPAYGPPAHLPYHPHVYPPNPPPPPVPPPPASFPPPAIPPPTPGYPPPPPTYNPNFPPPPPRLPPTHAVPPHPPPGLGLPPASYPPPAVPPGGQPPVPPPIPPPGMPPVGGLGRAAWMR
Sequence of CDK12/Cyclin K (Q9NYV4 whole entry, the tested form may be a part): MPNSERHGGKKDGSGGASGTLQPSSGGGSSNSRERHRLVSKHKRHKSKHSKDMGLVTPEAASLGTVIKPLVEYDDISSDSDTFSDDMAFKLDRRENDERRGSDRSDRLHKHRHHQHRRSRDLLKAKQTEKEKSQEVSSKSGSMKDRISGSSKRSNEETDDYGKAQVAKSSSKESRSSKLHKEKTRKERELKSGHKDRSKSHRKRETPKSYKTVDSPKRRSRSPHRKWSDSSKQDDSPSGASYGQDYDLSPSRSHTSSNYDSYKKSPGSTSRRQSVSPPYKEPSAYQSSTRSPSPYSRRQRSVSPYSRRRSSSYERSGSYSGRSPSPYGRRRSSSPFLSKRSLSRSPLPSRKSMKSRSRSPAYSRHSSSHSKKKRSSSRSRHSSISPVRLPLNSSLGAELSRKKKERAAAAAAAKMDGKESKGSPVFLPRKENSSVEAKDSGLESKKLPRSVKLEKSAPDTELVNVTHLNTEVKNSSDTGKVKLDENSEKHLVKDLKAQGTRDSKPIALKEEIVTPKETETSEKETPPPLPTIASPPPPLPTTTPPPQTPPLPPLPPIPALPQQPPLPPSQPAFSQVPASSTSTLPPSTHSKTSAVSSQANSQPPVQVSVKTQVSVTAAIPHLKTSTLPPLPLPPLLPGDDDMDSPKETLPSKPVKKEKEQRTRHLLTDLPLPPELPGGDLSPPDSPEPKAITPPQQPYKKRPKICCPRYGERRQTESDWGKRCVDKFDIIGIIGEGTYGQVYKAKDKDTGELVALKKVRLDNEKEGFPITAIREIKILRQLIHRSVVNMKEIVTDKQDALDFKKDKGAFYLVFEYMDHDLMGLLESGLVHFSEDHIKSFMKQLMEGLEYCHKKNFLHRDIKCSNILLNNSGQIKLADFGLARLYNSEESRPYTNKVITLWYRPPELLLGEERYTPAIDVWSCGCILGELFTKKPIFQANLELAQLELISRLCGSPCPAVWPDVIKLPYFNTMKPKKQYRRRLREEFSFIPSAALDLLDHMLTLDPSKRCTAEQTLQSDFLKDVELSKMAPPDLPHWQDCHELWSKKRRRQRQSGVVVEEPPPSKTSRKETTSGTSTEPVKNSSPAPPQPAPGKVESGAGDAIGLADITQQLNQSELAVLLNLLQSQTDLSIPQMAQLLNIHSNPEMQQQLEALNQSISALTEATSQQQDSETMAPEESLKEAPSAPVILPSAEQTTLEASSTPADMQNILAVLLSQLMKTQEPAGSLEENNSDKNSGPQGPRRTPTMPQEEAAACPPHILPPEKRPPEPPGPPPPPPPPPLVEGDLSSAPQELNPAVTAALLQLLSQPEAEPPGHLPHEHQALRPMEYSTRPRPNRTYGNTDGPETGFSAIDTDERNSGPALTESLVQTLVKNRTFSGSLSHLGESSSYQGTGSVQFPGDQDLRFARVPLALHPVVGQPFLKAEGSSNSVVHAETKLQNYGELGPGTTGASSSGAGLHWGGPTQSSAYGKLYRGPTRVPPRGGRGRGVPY
Sequence of CDK9/cyclin T1 (O60563 whole entry): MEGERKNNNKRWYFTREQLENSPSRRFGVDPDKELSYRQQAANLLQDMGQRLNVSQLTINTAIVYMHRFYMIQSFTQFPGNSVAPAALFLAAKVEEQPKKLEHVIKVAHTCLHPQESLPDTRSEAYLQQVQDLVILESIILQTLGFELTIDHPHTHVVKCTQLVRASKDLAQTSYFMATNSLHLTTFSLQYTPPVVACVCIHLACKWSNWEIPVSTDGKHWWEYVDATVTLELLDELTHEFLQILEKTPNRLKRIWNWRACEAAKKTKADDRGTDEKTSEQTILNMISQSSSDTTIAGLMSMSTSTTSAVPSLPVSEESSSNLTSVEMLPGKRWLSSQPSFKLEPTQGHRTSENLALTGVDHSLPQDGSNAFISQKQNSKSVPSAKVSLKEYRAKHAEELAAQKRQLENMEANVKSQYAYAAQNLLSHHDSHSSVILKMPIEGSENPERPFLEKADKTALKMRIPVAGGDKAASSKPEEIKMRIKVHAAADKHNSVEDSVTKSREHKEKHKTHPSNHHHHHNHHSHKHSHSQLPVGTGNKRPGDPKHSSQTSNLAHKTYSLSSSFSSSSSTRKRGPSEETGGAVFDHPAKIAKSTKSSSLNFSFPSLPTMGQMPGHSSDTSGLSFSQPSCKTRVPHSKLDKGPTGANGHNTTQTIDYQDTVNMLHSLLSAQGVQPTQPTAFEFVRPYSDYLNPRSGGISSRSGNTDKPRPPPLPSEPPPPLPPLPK
Sequence of CDK9/cyclin T1 (P50750 whole entry): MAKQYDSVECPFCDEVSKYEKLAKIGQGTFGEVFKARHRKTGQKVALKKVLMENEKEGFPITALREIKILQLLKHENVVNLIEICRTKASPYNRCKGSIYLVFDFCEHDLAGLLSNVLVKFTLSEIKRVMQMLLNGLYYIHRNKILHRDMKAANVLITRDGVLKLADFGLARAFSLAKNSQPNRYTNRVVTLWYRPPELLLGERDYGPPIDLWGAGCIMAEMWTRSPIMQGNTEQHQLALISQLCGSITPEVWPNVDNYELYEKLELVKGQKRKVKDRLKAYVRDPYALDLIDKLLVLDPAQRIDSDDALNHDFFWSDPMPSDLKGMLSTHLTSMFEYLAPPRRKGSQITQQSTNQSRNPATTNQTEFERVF
Sequence of CDK8/Cyclin C (P49336 whole entry, the tested form may be a part): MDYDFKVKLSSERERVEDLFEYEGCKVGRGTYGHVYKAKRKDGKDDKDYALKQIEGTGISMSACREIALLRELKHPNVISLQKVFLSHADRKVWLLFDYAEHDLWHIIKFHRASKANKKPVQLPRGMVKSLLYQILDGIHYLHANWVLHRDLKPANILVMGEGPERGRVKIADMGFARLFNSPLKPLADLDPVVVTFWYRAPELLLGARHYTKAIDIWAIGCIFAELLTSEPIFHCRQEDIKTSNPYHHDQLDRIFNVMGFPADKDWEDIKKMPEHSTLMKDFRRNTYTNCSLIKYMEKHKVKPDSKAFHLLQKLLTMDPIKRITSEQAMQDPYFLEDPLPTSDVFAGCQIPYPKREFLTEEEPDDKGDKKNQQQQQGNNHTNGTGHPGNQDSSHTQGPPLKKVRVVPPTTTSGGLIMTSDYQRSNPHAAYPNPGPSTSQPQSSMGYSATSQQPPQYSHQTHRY
Sequence of CDK8/Cyclin C (P24863 whole entry, further chain, the tested form may be a part): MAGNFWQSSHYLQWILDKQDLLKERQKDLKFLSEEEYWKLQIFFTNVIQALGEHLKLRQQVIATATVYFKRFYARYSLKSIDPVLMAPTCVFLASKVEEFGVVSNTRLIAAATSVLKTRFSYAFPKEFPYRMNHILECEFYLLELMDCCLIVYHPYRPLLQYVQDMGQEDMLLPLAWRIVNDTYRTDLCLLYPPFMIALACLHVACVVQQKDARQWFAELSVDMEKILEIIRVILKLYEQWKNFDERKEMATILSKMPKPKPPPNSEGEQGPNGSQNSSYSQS
Sequence of Cyclin-dependent kinase 12 (Q9NYV4 whole entry, looked up, the tested form may be a part): as the sequence (Q9NYV4 whole entry, the tested form may be a part) above
Sequence of CDK7/Cyclin H/MNAT1 (P51946 whole entry, the tested form may be a part): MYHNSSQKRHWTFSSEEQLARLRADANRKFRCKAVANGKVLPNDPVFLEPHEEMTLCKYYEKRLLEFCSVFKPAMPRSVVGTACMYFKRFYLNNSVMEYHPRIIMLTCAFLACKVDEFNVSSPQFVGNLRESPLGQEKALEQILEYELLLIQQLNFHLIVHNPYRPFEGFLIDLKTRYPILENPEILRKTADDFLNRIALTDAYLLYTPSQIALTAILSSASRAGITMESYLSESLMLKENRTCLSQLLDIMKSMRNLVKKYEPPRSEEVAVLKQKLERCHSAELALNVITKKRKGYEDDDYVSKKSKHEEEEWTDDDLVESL
Sequence of CDK7/Cyclin H/MNAT1 (P50613 whole entry, the tested form may be a part): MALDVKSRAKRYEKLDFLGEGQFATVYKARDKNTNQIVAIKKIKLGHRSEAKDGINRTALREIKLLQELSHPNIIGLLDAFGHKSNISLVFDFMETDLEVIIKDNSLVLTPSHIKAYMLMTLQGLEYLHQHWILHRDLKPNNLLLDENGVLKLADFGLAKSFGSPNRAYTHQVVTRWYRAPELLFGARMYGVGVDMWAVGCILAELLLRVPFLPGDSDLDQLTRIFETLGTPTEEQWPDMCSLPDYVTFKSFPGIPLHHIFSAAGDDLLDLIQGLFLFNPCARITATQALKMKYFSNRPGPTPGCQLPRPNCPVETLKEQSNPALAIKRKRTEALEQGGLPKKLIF
Sequence of CDK7/Cyclin H/MNAT1 (P51948 whole entry, further chain, the tested form may be a part): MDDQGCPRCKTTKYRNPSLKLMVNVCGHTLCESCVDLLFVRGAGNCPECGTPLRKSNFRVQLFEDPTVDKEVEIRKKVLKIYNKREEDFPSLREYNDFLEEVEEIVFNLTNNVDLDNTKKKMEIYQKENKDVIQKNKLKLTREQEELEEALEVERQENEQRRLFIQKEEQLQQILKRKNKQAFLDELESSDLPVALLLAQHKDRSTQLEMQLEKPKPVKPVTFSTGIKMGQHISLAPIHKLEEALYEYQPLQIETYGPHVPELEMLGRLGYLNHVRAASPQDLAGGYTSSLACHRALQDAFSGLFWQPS

Row | SMILES | IC50 (CDK12/Cyclin K) [nM] | IC50 (CDK2/Cyclin A2) [µM] | further results
1 | CN(c1ccc(C#N)cn1)C1CCN(S(=O)(=O)c2ccc(-c3cnn(C)c3)cc2)CC1 | > 30000 | 68 | –
2 | Cn1cc(-c2ccc(S(=O)(=O)N3CCC(Nc4ccc(C(F)(F)F)cn4)CC3)cc2)cn1 | 1800 | 0.0058 | –
3 | Cn1cccc(-c2ccc(N(C(=O)NCc3ccccc3)[C@H]3CC[C@H](Nc4ccc(C#N)cn4)CC3)cc2)c1=O | 250 | 18 | solubility [1]: 4.7 µg/mL (≈ 8.82 µM); chromatographic logD [2]: 2.7; IC50 (CDK9/cyclin T1): 15 µM
4 | Cn1ccc(-c2ccc(N(C(=O)NCc3ccccc3)[C@H]3CC[C@H](Nc4ccc(C#N)cn4)CC3)cc2)cc1=O | 44 | > 100 | solubility [1]: < 0.08 µg/mL; chromatographic logD [2]: 2.3; IC50 (CDK9/cyclin T1): > 30 µM; Papp at 3 h, 10 µM [3]: 24.7 ×10⁻⁶ cm/s
5 | Cn1cc(-c2ccc(C(=O)N3CCC(Nc4ccc(C#N)cn4)CC3)cc2)cn1 | 23000 | – | –
6 | COC(=O)N(c1ccc(-c2cnn(C)c2)cc1)[C@H]1CC[C@H](Nc2ccc(C#N)cn2)CC1 | 200 | 1.6 | –
7 | Cn1cc(-c2ccc(CN3CCC(Nc4ccc(C#N)cn4)CC3)cc2)cn1 | 16000 | – | –
8 | COc1ccc(NC2CCN(S(=O)(=O)c3ccc(-c4cnn(C)c4)cc3)CC2)nc1 | > 30000 | 21 | –
9 | Cn1cc(-c2ccc(S(=O)(=O)N3CCC(Nc4cccc(C#N)n4)CC3)cc2)cn1 | > 30000 | 46 | –
10 | CN(C)C/C=C/C(=O)Nc1ccc(C(=O)N2CCC[C@@H](Nc3ncc(Cl)c(-c4c[nH]c5ccccc45)n3)C2)cc1 | – | – | TDI [4]: Active
11 | Cn1cc(-c2ccc(S(=O)(=O)N3CCC(Nc4cc(C#N)ccn4)CC3)cc2)cn1 | > 30000 | 0.032 | –
12 | CC(=O)N(c1ccc(-c2cnn(C)c2)cc1)[C@H]1CC[C@@H](Nc2ccc(C#N)cn2)CC1 | > 30000 | > 100 | –
13 | Cn1cc(-c2ccc(N([C@H]3CC[C@H](Nc4ccc(C#N)cn4)CC3)S(C)(=O)=O)cc2)cn1 | 110 | 0.031 | –
14 | CC(=O)N(c1ccc(-c2cnn(C)c2)cc1)[C@H]1CC[C@H](Nc2ncc3ccccc3n2)CC1 | 13 | 0.024 | –
15 | N#Cc1ccc(N[C@H]2CC[C@H](N(C(=O)NCc3ccccc3)c3ccccc3)CC2)nc1 | 63 | 56 | solubility [1]: 4 µg/mL (≈ 9.4 µM); chromatographic logD [2]: 3.3; IC50 (CDK9/cyclin T1): > 30 µM
16 | Cn1cc(-c2ccc(N(C(=O)CCc3ccccc3)[C@H]3CC[C@H](Nc4ccc(C#N)cn4)CC3)cc2)cn1 | 160 | 2.9 | –
17 | Cn1cc(-c2ccc(S(=O)(=O)N3CCC(Nc4ccccn4)CC3)cc2)cn1 | > 30000 | 1.2 | –
18 | Cn1cc(-c2ccc(N[C@H]3CC[C@H](Nc4ccc(C#N)cn4)CC3)cc2)cn1 | 8600 | 9.8 | –
19 | Cn1cc(-c2ccc(N(C(=O)OCc3ccccc3)[C@H]3CC[C@H](Nc4ccc(C#N)cn4)CC3)cc2)cn1 | 640 | 2.5 | –
20 | N#Cc1ccc(N[C@H]2CC[C@H](N(C(=O)NCc3ccccc3)c3ccc(-c4cccnc4)cc3)CC2)nc1 | 59 | > 100 | solubility [1]: 0.67 µg/mL (≈ 1.33 µM); chromatographic logD [2]: 3; IC50 (CDK9/cyclin T1): > 30 µM; Papp at 3 h, 10 µM [3]: 28 ×10⁻⁶ cm/s
21 | Cn1cc(-c2ccc(S(=O)(=O)N3CCC(Nc4ccc(C#N)cn4)CC3)cc2)cn1 | 360 | 0.01 | IC50 (CDK8/Cyclin C): > 10 µM; IC50 (CDK9/cyclin T1): > 30 µM; IC50 (CDK7/Cyclin H/MNAT1): > 10 µM
22 | Cn1cc(-c2ccc(N(C(=O)NCC3CCCCC3)[C@H]3CC[C@H](Nc4ccc(C#N)cn4)CC3)cc2)cn1 | 99 | > 100 | –
23 | Cn1cc(-c2ccc(S(=O)(=O)N3CCC(Nc4ccc(C#N)cc4)CC3)cc2)cn1 | > 30000 | – | –
24 | CC(=O)N(c1ccc(-c2cnn(C)c2)cc1)[C@H]1CC[C@H](Nc2ccc(C#N)cn2)CC1 | 130 | 0.47 | –
25 | CCNC(=O)N(c1ccc(-c2cnn(C)c2)cc1)[C@H]1CC[C@H](Nc2ccc(C#N)cn2)CC1 | 460 | 4.8 | –
26 | Cn1cc(-c2ccc(N(C(=O)NCc3ccccc3)[C@H]3CC[C@H](Nc4ccc(C#N)cn4)CC3)cc2)cn1 | 63 | > 100 | Ratio IC50 (Homo sapiens): > 800; solubility [1]: 0.33 µg/mL (≈ 0.653 µM); chromatographic logD [2]: 2.8; IC50 (CDK9/cyclin T1): > 30 µM; Papp at 3 h, 10 µM [3]: 28.8 ×10⁻⁶ cm/s
27 | Cn1c(-c2ccc(N(C(=O)NCc3ccccc3)[C@H]3CC[C@H](Nc4ccc(C#N)cn4)CC3)cc2)cccc1=O | 310 | 27 | solubility [1]: < 0.09 µg/mL; chromatographic logD [2]: 2.6; IC50 (CDK9/cyclin T1): > 30 µM
